Key:
[1] = system: healthy male subjects; test: VAS Bond and Lader; type: in vivo, human; conditions: 12-hour post-dose period
Method in brief: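 Subjects marked 16 horizontal 100 mm visual analogue scales twice pre-dose and at 0.5–10 h after a single dose or placebo. Three factors were derived: alertness from 9 scores, mood from 5 and calmness from 2. Change from baseline over 12 h was analysed by MMRM against pooled placebo, with baseline as covariate.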

[2] = target: sigma non‐opioid intracellular receptor 1 (Homo sapiens, UniProt Q99720); test: In vitro binding affinity, sigma non-opioid intracellular receptor 1
[3] = system: healthy male subjects; test: NeuroCart pupillometry; type: in vivo, human; conditions: 12-hour post-dose period
Method in brief: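 In healthy men given a single dose or placebo, both eyes were photographed simultaneously with the head in a support. This was done twice pre-dose and at 0.5–10 h post-dose. Change from baseline over 12 h was analysed by MMRM against pooled placebo, with baseline as covariate.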

[4] = target: T1, α1B‐adrenoceptor (Homo sapiens, UniProt P35368); test: In vitro binding affinity, α1B-adrenoceptor; conditions: read-out: Ki, α1B-adrenoceptor; preclinical in vitro panel
T1 sequence (P35368 1-520): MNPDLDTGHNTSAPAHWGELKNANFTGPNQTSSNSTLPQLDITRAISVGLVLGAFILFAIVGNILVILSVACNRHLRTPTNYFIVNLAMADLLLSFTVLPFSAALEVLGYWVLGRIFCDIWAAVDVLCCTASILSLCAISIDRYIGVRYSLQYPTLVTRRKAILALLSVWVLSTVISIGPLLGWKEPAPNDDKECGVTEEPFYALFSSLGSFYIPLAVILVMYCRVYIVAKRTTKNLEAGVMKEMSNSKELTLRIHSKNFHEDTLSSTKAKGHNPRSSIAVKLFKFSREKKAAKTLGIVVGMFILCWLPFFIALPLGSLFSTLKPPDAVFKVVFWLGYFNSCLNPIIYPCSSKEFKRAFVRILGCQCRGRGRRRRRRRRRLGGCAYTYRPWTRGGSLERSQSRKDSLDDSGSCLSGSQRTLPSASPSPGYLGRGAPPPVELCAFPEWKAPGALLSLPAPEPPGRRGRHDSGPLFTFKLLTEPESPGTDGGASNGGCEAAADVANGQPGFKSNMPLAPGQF

sigma non‐opioid intracellular receptor 1, sequence (Q99720 whole entry, species assumed): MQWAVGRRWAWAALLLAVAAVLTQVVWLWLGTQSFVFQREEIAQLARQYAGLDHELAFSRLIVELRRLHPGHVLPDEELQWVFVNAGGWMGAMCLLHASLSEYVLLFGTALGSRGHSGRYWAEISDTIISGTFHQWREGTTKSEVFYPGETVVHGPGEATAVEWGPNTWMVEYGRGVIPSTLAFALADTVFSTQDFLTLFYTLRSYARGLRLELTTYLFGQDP

With `CN1CCC23CCCCC2C1Cc1ccc(C(N)=O)cc13` (stereo not drawn) [ALKS 7119, (9α, 13α)‐17‐methylmorphinan‐3‐carboxamide] the “VAS Bond and Lader “calmness”, LSM CFB” value ([1]; 3 mg single oral dose) was 6.65 mm, the “VAS Bond and Lader “mood”, LSM CFB” value ([1]; 3 mg single oral dose) was 6.17 mm and the “VAS Bond and Lader “subjective alertness”, LSM CFB” value ([1]; 3 mg single oral dose) was 1.64 mm. The “VAS Bond and Lader “calmness”, LSM CFB” value ([1]; 10 mg single oral dose) was −0.31 mm, the “VAS Bond and Lader “mood”, LSM CFB” value ([1]; 10 mg single oral dose) was −0.04 mm and the “VAS Bond and Lader “subjective alertness”, LSM CFB” value ([1]; 10 mg single oral dose) was 0.03 mm. The “VAS Bond and Lader “calmness”, LSM CFB” value ([1]; 25 mg single oral dose) was −0.57 mm, the “VAS Bond and Lader “mood”, LSM CFB” value ([1]; 25 mg single oral dose) was −0.14 mm and the “VAS Bond and Lader “subjective alertness”, LSM CFB” value ([1]; 25 mg single oral dose) was 0.26 mm. For the same compound, the “VAS Bond and Lader “calmness”, LSM CFB” value ([1]; 50 mg single oral dose) was 3.6 mm, the “VAS Bond and Lader “mood”, LSM CFB” value ([1]; 50 mg single oral dose) was 4.47 mm and the “VAS Bond and Lader “subjective alertness”, LSM CFB” value ([1]; 50 mg single oral dose) was 0.96 mm. The “VAS Bond and Lader “calmness”, LSM CFB” value ([1]; 75 mg single oral dose) was 0.26 mm, the “VAS Bond and Lader “mood”, LSM CFB” value ([1]; 75 mg single oral dose) was −0.82 mm and the “VAS Bond and Lader “subjective alertness”, LSM CFB” value ([1]; 75 mg single oral dose) was −1.02 mm. For the same compound, the “VAS Bond and Lader “calmness”, LSM CFB” value ([1]; 100 mg single oral dose) was 0.58 mm, the “VAS Bond and Lader “mood”, LSM CFB” value ([1]; 100 mg single oral dose) was 0.56 mm and the “VAS Bond and Lader “subjective alertness”, LSM CFB” value ([1]; 100 mg single oral dose) was 0.57 mm. The “VAS Bond and Lader “calmness”, LSM CFB” value ([1]; 125 mg single oral dose) was 0.46 mm, the “VAS Bond and Lader “mood”, LSM CFB” value ([1]; 125 mg single oral dose) was 1.63 mm and the “VAS Bond and Lader “subjective alertness”, LSM CFB” value ([1]; 125 mg single oral dose) was −0.56 mm. The “VAS Bond and Lader “calmness”, LSM CFB” value ([1]; 150 mg single oral dose) was 2.59 mm, the “VAS Bond and Lader “mood”, LSM CFB” value ([1]; 150 mg single oral dose) was 3.35 mm and the “VAS Bond and Lader “subjective alertness”, LSM CFB” value ([1]; 150 mg single oral dose) was 1.94 mm. The “VAS Bond and Lader “calmness”, LSM CFB” value ([1]; 175 mg single oral dose) was 0.08 mm, the “VAS Bond and Lader “mood”, LSM CFB” value ([1]; 175 mg single oral dose) was 0.11 mm and the “VAS Bond and Lader “subjective alertness”, LSM CFB” value ([1]; 175 mg single oral dose) was −1.17 mm. The “VAS Bond and Lader “calmness”, LSM CFB” value ([1]; 200 mg single oral dose) was 0.68 mm, the “VAS Bond and Lader “mood”, LSM CFB” value ([1]; 200 mg single oral dose) was 0.51 mm and the “VAS Bond and Lader “subjective alertness”, LSM CFB” value ([1]; 200 mg single oral dose) was 0.09 mm. For the same compound, the “Affinity for sigma non-opioid intracellular receptor 1 lower than for SERT” value [2] was 900 fold, the “Left pupil/iris ratio, LSM CFB” value ([3]; 3 mg single oral dose) was 0.01 and the “Right pupil/iris ratio, LSM CFB” value ([3]; 3 mg single oral dose) was 0.02. The “Left pupil/iris ratio, LSM CFB” value ([3]; 10 mg single oral dose) was 0.04, the “Right pupil/iris ratio, LSM CFB” value ([3]; 10 mg single oral dose) was 0.03 and the “Left pupil/iris ratio, LSM CFB” value ([3]; 25 mg single oral dose) was 0.04. For the same compound, the “Right pupil/iris ratio, LSM CFB” value ([3]; 25 mg single oral dose) was 0.03, the “Left pupil/iris ratio, LSM CFB” value ([3]; 50 mg single oral dose) was 0.05 and the “Right pupil/iris ratio, LSM CFB” value ([3]; 50 mg single oral dose) was 0.07. The “Left pupil/iris ratio, LSM CFB” value ([3]; 75 mg single oral dose) was 0.04, the “Right pupil/iris ratio, LSM CFB” value ([3]; 75 mg single oral dose) was 0.03 and the “Left pupil/iris ratio, LSM CFB” value ([3]; 100 mg single oral dose) was 0.04. The “Right pupil/iris ratio, LSM CFB” value ([3]; 100 mg single oral dose) was 0.05, the “Left pupil/iris ratio, LSM CFB” value ([3]; 125 mg single oral dose) was 0.04 and the “Right pupil/iris ratio, LSM CFB” value ([3]; 125 mg single oral dose) was 0.05. For the same compound, the “Left pupil/iris ratio, LSM CFB” value ([3]; 150 mg single oral dose) was 0.03, the “Right pupil/iris ratio, LSM CFB” value ([3]; 150 mg single oral dose) was 0.05 and the “Left pupil/iris ratio, LSM CFB” value ([3]; 175 mg single oral dose) was 0.05. For the same compound, the “Right pupil/iris ratio, LSM CFB” value ([3]; 175 mg single oral dose) was 0.06, the “Left pupil/iris ratio, LSM CFB” value ([3]; 200 mg single oral dose) was 0.08 and the “Right pupil/iris ratio, LSM CFB” value ([3]; 200 mg single oral dose) was 0.06. The Ki [4] was 1.8 µM.

From article PMC9302689 (British Journal of Clinical Pharmacology, 2022)
